Laboratory results published in ChEMBL document CHEMBL5143728, “Next-Generation Diprovocims with Potent Human and Murine TLR1/TLR2 Agonist Activity That Activate the Innate and Adaptive Immune Response” (J Med Chem, 2022).
Activity calls are given as the source filed them. The calls are words filed in the database; no cut-off is given here.

Tests used:
Toll-like receptor 1/2 [1] = molecular target: T1, Toll-like receptor 1/2 (Homo sapiens, UniProt O60603+Q15399); assay: Agonist activity at TLR1/TLR2 in human THP-1 derived macrophages assessed as stimulation of TNF alpha release measured for 4 hrs by ELISA based assay relative to diprovocim-1; assay type: cell-based; parameters: Activity: concentration or dose not given beside the values; settings: filed as agonist
T1 sequence (O60603 whole entry): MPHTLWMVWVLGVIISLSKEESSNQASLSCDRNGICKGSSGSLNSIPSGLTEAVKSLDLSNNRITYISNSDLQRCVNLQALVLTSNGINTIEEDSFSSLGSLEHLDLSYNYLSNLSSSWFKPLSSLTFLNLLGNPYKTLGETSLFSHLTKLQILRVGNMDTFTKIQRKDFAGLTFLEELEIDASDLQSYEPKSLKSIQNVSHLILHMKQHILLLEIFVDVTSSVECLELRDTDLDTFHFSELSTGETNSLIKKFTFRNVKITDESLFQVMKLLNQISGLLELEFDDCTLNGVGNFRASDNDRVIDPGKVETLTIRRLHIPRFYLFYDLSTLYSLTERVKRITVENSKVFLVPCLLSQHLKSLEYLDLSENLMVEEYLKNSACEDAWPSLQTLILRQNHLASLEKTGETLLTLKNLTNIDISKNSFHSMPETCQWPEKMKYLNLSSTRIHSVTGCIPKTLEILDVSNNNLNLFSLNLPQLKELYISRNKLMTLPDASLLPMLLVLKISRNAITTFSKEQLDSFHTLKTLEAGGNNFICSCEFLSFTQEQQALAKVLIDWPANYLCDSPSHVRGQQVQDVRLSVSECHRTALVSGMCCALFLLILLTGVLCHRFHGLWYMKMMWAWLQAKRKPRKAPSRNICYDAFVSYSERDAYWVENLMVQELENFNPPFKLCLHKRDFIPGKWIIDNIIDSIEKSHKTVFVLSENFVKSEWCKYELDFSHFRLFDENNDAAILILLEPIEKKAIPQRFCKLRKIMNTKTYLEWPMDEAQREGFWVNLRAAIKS
T1 sequence (Q15399 whole entry): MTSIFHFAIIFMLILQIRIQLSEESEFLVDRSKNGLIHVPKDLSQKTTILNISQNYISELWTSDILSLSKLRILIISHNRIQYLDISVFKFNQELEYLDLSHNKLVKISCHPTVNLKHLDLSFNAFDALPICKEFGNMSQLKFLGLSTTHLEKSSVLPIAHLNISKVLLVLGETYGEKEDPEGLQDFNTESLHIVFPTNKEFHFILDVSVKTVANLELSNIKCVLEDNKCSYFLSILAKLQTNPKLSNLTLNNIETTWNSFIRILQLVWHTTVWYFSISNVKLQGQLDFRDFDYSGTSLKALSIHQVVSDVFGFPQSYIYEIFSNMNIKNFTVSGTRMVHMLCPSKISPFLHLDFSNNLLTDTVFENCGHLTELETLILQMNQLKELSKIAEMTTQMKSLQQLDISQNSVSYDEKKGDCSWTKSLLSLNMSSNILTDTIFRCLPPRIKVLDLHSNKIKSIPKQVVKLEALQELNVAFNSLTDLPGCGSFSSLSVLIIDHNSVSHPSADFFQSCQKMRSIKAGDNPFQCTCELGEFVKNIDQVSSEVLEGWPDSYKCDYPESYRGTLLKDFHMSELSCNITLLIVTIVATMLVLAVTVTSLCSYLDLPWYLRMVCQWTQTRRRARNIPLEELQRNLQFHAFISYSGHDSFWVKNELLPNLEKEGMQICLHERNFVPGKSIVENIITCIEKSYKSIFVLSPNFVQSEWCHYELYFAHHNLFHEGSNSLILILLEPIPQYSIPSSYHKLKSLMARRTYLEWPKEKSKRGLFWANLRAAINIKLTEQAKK
Summary of the method: (§1)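 THP-1 cells differentiated with 100 nM PMA in RPMI/10% FBS for 24 h, washed, then rested 24 h in fresh medium. Seeded at 0.5 × 10⁵ cells/well and exposed to graded compound concentrations for 4 h, with final DMSO held at 0.1%. LPS served as positive control and DMSO as negative control. Supernatant human TNF-α was read by ELISA. EC50 from duplicate means.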

[2] = molecular target: Toll-like receptor 1/2 (Mus musculus) (UniProt Q9QUN7+Q9EPQ1); assay: Agonist activity at TLR1/TLR2 in wild type C57BL/6J mouse macrophages assessed as stimulation of TNF alpha release measured for 4 hrs by ELISA based assay relative to diprovocim-1; assay type: cell-based; parameters: Activity: concentration or dose not given beside the values; settings: Macrophage, filed as agonist
Summary of the method: (§2)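 Thioglycolate-elicited peritoneal macrophages from wild type C57BL/6J mice, harvested by PBS lavage 4 d after i.p. 4% thioglycolate. Cultured in DMEM/10% FBS at 37 °C, 5% CO2, seeded at 1 × 10⁵ cells/well and exposed to graded compound concentrations for 4 h, with final DMSO ≤0.5% held constant. LPS served as positive control. Supernatant mouse TNF-α was read by ELISA. EC50 from duplicate means.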

Toll-like receptor 1/2 [3] = molecular target: Toll-like receptor 1/2 (Mus musculus, UniProt Q9EPQ1+Q9QUN7); assay: Agonist activity at TLR1/TLR2 in wild type C57BL/6J mouse macrophages assessed as stimulation of TNF alpha release measured for 4 hrs by ELISA based assay; assay type: cell-based, Macrophage; summary of the method: as §2
Toll-like receptor 1/2 (Mus musculus, UniProt Q9EPQ1+Q9QUN7), sequence (Q9QUN7 whole entry): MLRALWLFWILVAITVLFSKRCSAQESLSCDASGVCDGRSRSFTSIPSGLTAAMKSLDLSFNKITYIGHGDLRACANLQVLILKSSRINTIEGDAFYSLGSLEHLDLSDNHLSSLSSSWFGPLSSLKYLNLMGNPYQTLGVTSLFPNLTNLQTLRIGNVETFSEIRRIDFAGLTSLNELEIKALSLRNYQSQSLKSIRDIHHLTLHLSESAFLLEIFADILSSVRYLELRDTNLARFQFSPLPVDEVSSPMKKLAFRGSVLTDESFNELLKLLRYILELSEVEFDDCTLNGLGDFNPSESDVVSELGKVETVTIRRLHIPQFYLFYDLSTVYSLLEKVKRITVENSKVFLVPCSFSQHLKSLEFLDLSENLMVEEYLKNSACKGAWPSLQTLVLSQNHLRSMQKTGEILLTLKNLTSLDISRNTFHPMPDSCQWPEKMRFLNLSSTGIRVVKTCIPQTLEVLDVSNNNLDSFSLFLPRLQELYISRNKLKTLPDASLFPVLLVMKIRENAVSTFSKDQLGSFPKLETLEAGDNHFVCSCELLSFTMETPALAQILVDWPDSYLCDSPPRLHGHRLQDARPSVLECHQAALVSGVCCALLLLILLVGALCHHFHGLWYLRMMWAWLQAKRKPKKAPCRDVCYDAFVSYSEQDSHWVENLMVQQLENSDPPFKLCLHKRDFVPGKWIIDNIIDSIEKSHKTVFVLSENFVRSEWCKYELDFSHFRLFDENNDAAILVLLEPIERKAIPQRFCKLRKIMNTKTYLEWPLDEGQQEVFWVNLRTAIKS
Toll-like receptor 1/2 (Mus musculus, UniProt Q9EPQ1+Q9QUN7), sequence (Q9EPQ1 whole entry): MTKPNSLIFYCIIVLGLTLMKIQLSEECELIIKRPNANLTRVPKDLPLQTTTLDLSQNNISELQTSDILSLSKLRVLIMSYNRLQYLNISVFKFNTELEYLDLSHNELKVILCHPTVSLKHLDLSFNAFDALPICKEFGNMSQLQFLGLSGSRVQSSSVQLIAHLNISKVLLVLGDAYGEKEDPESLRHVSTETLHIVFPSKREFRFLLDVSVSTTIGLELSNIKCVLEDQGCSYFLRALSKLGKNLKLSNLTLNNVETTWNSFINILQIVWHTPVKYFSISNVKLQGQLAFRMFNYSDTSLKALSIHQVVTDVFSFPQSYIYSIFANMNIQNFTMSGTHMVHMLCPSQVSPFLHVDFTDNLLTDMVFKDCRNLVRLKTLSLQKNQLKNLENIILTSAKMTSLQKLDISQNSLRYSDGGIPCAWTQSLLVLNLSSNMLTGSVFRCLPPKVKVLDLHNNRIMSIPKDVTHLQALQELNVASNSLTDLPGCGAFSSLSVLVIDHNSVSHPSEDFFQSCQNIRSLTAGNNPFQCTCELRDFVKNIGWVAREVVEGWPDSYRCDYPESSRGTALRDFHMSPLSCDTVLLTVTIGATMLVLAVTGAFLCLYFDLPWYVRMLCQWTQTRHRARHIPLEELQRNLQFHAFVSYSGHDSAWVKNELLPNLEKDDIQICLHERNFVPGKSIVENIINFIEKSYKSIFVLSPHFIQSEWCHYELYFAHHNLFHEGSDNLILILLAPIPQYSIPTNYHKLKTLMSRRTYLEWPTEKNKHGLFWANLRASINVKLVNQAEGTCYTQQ

Toll-like receptor 1/2 [4] = molecular target: T1, Toll-like receptor 1/2; assay: Agonist activity at TLR1/TLR2 in human THP-1 derived macrophages assessed as stimulation of TNF alpha release measured for 4 hrs by ELISA based assay; assay type: cell-based; summary of the method: as §1
Splenocyte = assay: In vivo cytotoxicity against C57BL/6 mouse-derived splenocytes loaded with SIINFEKL peptide allografted in immunized C57BL/6J mouse at 10 mg/kg, IM on day 0 and day 28 followed by spleenocytes injection on day 7 and day 35 and measured on day 9 and 37 by flow cytometry; assay type: functional, organism-based
Mus musculus [5] = assay: Immuno-adjuvant activity in C57BL/6J mouse assessed as increase in level of OVA specific Goat Anti-Mouse IgG1-HRP antibody at 10 mg/kg, IM co-treated with ovalbumin at 5 mg/kg incubated for 1 hrs measured on day 14 by ELISA; assay type: functional, organism-based
Summary of the method: (§3)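 Female 8-week C57BL/6J mice (ca. 20 g) given i.m. 200 μg (10 mg/kg) agonist mixed with 100 μg OVA (5 mg/kg, low endotoxin) in DMSO:Tween 80:saline 1:1:8 on day 0. Controls received vehicle or OVA alone; 5–8 mice/group. Serum OVA-specific IgG, IgG1 and IgG2b measured by ELISA on day 14. Mean ± SD; one-way ANOVA with Tukey test.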

Mus musculus [6] = assay: Immuno-adjuvant activity in C57BL/6J mouse assessed as increase in level of OVA specific Goat Anti-Mouse IgG-HRP antibody at 10 mg/kg, IM co-treated with ovalbumin at 5 mg/kg incubated for 1 hrs measured on day 14 by ELISA; assay type: functional, organism-based; summary of the method: as §3
Mus musculus [7] = assay: Immuno-adjuvant activity in C57BL/6J mouse assessed as increase in level of OVA specific Goat Anti-Mouse IgG2b-HRP antibody at 10 mg/kg, IM co-treated with ovalbumin at 5 mg/kg incubated for 1 hrs measured on day 14 by ELISA; assay type: functional, organism-based; summary of the method: as §3
Peritoneal macrophage [8] = assay: Stimulation of TNF alpha release in TLR4-sufficient wild type C3H/HeOuJ mouse peritoneal macrophage at 500 nM; assay type: functional, cell-based
Summary of the method: (§4)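 Peritoneal macrophages from Tlr4-WT C3H/HeOuJ mice or Tlr4 P712H-mutant C3H/HeJ mice, stimulated with agonist at 500 nM. Released TNF-α measured. LPS run as positive control.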

Peritoneal macrophage [9] = assay: Stimulation of TNF alpha release in TLR4- deficient mutant C3H/HeJ mouse peritoneal macrophage at 500 nM; assay type: functional, cell-based; summary of the method: as §4

Emax (Toll-like receptor 1/2 [1]) [%]	Emax [2] [%]	EC50 (Toll-like receptor 1/2 [3]) [nM]	EC50 (Toll-like receptor 1/2 [4]) [nM]	Activity (Toll-like receptor 1/2 [1]) [%]	Activity [2] [%]	Compound	Activity (Splenocyte)	Activity (Mus musculus [5])	Activity (Mus musculus [6])	Activity (Mus musculus [7])	Activity (Peritoneal macrophage [8])	Activity (Peritoneal macrophage [9])
100	240	540	0.33			CCCCCCCCNC(=O)[C@@H]1CN(C(=O)c2ccc(C(=O)N3C[C@@H](C(=O)N[C@H]4C[C@@H]4c4ccccc4)[C@H](C(=O)N[C@H]4C[C@@H]4c4ccccc4)C3)cc2)C[C@H]1C(=O)N[C@H]1C[C@@H]1c1ccccc1						
		0.75	0.14	100	550	CC(C)(C)OC(=O)NCC(=O)OCCCCCCCCCCCCNC(=O)[C@@H]1CN(C(=O)c2ccc(C(=O)N3C[C@@H](C(=O)N[C@H]4C[C@@H]4c4ccccc4)[C@H](C(=O)N[C@H]4C[C@@H]4c4ccccc4)C3)cc2)C[C@H]1C(=O)N[C@H]1C[C@@H]1c1ccccc1	Active	Active	Active	Active		
						O=C(N[C@H]1C[C@@H]1c1ccccc1)[C@@H]1CN(C(=O)c2ccc(C(=O)N3C[C@@H](C(=O)N[C@H]4C[C@@H]4c4ccccc4)[C@H](C(=O)N[C@H]4C[C@@H]4c4ccccc4)C3)cc2)C[C@H]1C(=O)N[C@H]1C[C@@H]1c1ccccc1	Active	Active	Active	Active	Active	Active
110	75	2.6	0.5			CCCCCCCCCCCCCCCCNC(=O)[C@@H]1CN(C(=O)c2ccc(C(=O)N3C[C@@H](C(=O)N[C@H]4C[C@@H]4c4ccccc4)[C@H](C(=O)N[C@H]4C[C@@H]4c4ccccc4)C3)cc2)C[C@H]1C(=O)N[C@H]1C[C@@H]1c1ccccc1						
